1 compound from publication PMC9279629 (Acta Pharmaceutica Sinica. B, 2021) can be followed below.

The target in test [1] is PDE10A (Homo sapiens, UniProt Q9Y233). Kind of test: PDE10A inhibition, fluorescence polarization. Type of test: biochemical. A digest of the protocol: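 Test compound was dissolved in DMSO, stored at −20 °C and tested in a 10-point, 3-fold serial dilution from a top concentration of 1 µmol/L (n = 3). Enzyme activity was read by fluorescence polarization, and IC50 was derived from the concentration–response data.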
On the technique in general: Polarisation of emitted light reports the rotation of a fluorescent probe.

The test system of test [2] is PDE1A/B/C, PDE2A, PDE3A/B, PDE4A/B/C/D, PDE5A, PDE7A, PDE8A, PDE9A. Kind of test: PDE selectivity panel, fluorescence polarization, single dose 5 μmol/L. Type of test: biochemical. The settings on record: concentrations up to 5 μmol/L.

PDE10A, sequence (Q9Y233 whole entry): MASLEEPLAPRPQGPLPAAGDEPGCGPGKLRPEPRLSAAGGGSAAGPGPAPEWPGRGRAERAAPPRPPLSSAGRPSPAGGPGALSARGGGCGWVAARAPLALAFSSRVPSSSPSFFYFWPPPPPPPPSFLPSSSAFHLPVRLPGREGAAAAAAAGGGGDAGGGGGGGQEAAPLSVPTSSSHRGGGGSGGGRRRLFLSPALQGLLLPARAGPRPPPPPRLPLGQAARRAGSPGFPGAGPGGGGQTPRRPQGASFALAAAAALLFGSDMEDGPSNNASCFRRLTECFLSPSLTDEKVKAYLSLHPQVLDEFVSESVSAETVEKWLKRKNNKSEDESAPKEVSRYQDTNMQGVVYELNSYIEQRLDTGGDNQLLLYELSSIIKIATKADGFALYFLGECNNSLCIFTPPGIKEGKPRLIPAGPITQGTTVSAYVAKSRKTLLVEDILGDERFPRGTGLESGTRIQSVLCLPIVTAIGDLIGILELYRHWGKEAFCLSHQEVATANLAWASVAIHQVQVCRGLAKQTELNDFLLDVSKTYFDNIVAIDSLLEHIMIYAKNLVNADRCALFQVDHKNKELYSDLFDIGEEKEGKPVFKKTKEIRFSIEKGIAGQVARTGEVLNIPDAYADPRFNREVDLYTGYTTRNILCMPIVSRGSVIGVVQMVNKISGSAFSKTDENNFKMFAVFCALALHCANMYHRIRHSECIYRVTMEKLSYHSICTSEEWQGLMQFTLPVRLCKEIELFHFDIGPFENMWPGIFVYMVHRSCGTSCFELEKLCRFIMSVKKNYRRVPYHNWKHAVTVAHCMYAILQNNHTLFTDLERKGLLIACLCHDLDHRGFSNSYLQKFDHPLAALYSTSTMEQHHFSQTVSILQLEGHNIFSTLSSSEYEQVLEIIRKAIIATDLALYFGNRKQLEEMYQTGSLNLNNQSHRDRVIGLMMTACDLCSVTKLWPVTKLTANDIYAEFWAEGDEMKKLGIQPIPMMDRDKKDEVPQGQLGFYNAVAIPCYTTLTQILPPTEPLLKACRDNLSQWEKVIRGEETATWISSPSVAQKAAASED

In the case of `Cc1ccc2c(=O)n(-c3ccc(F)cc3)c(CCN3C(=O)c4cccc(OC(C)C)c4C3=O)nc2c1` [compound 9, 2-(2-(3-(4-Fluorophenyl)-7-methyl-4-oxo-3,4-dihydroquinazolin-2-yl)ethyl)-4-isopropoxyisoindoline-1,3-dione], half-maximal inhibition in test [1] (IC50) required 2.07 nM. Besides, the “inhibition of other PDE subtypes” value in test [2] was “no significant inhibition”.
